ChEMBL document CHEMBL1130336, “Polyanion inhibitors of human immunodeficiency virus and other viruses. 6. Micelle-like anti-HIV polyanionic compounds based on a carbohydrate core” (J Med Chem, 1997)

Key:
CEM-4 [1] = assay: Concentration required to reduce the viability of uninfected CEM-4 cells by 50%; format: functional; conditions: Homo sapiens
Method in brief: (§1)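 Cytotoxicity in uninfected CEM-4 or MT-4 cells, measured as inhibition of cell growth. The value is the concentration that lowers viability by 50%.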

CEM-4 [2] = assay: Inhibitory concentration required to inhibit HIV-induced cytopathicity in CEM-4 cells by 50%; format: functional, cell-based; conditions: Homo sapiens
Method in brief: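 CEM-4 cells infected with HIV-1 (strain HTLV-III_B/LAI). The end point is 50% inhibition of HIV-induced cytopathicity.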

HEL [3] = assay: Concentration required to inhibit HEL cell growth by 50%; format: functional, cell-based; conditions: Homo sapiens
Vero [4] = assay: Concentration required to cause a microscopically detectable alteration of normal Vero cell morphology; format: functional, cell-based; conditions: Chlorocebus sabaeus
HEL [5] = assay: Concentration required to reduce human cytomegalo virus(AD-169) inducted cytopathicity by 50% (HEL cells); format: functional, cell-based
Method in brief: (§2)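 Virus was added in the presence of compound, and the cells were incubated until cytopathic effect was scored. The value is the concentration that reduces virus-induced CPE by 50%.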

Vero [6] = assay: Concentration required to reduce reovirus-1 inducted cytopathicity by 50% (Vero cells); format: functional, cell-based; conditions: Chlorocebus sabaeus
HeLa [7] = assay: Concentration required to reduce Coxsackie virus-inducted cytopathicity by 50% (HeLa cells); format: functional, cell-based; conditions: Homo sapiens
E6SM [8] = assay: Concentration required to reduce herpes simplex virus-1TK (KOS) inducted cytopathicity by 50% (E6SM cells); format: functional, cell-based; conditions: Homo sapiens; method in brief: as §2
Vero [9] = assay: Concentration required to reduce forest virus-inducted cytopathicity by 50% (Vero cells); format: functional, cell-based; conditions: Chlorocebus sabaeus
E6SM [10] = assay: Concentration required to reduce herpes simplex virus-1TK( B2006) inducted cytopathicity by 50% (E6SM cells); format: functional, cell-based; conditions: Homo sapiens; method in brief: as §2
E6SM [11] = assay: Concentration required to reduce herpes simplex virus-2(G) inducted cytopathicity by 50% (E6SM cells); format: functional, cell-based; conditions: Homo sapiens; method in brief: as §2
Vero [12] = assay: Concentration required to reduce sindbis virus-inducted cytopathicity by 50% (Vero cells); format: functional, cell-based; conditions: Chlorocebus sabaeus
Vaccinia virus = assay: Concentration required to reduce vaccinia virus-inducted cytopathicity by 50% (E6SM cells); format: functional, organism-based, Orthopoxvirus vaccinia; conditions: Orthopoxvirus vaccinia, E6SM
[13] = tested on: Human immunodeficiency virus 2; assay: Concentration required to inhibit by 50% human immunodeficiency virus-2 induced syncytium formation upon coculturing persistently HIV-infected HUT-78 cells with MOLT-4 cells; conditions: HUT-78, MOLT-4
Vero [14] = assay: Concentration required to reduce Junin virus-inducted cytopathicity by 50% (Vero cells); format: functional, cell-based; conditions: Chlorocebus sabaeus
Vero [15] = assay: Concentration required to reduce parainfluenza-3 virus-inducted cytopathicity by 50% (Vero cells); format: functional, cell-based; conditions: Chlorocebus sabaeus
E6SM [16] = assay: Concentration required to cause a microscopically detectable alteration of normal E6SM cell morphology; format: functional, cell-based; conditions: Homo sapiens, read-out: IC50
Method in brief: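 Minimum cytotoxic concentration, read microscopically as the level that causes a detectable alteration of normal cell morphology.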

HeLa [17] = assay: Concentration required to reduce vesicular stomatitis virus-inducted cytopathicity by 50% (HeLa cells); format: functional, cell-based; conditions: Homo sapiens
HeLa [18] = assay: Concentration required to reduce polio-1 virus-inducted cytopathicity by 50% (HeLa cells); format: functional, cell-based; conditions: Homo sapiens
E6SM [19] = assay: Concentration required to reduce herpes simplex virus-2(196) inducted cytopathicity by 50% (E6SM cells); format: functional, cell-based; conditions: Homo sapiens; method in brief: as §2
MT4 [20] = assay: Concentration required to inhibit human immunodeficiency virus-1 induced cytopathicity in MT-4 cells by 50%; format: functional, cell-based
Method in brief: (§3)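 MT-4 cells infected with HIV-1 (strain HTLV-III_B/LAI) or HIV-2 (strain LAV_ROD). The end point is 50% inhibition of virus-induced cytopathicity.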

Vero [21] = assay: Concentration required to reduce Coxsackie virus-inducted cytopathicity by 50% (Vero cells); format: functional, cell-based; conditions: Chlorocebus sabaeus
Vero [22] = assay: Concentration required to reduce Tacaribe virus-inducted cytopathicity by 50% (Vero cells); format: functional, cell-based; conditions: Chlorocebus sabaeus
E6SM [23] = assay: Concentration required to reduce herpes simplex virus-1TK (McIntyre) inducted cytopathicity by 50% (E6SM cells); format: functional, cell-based; conditions: Homo sapiens; method in brief: as §2
MT4 [24] = assay: Concentration required to reduce the viability of uninfected MT-4 cells by 50%; format: functional; conditions: Homo sapiens; method in brief: as §1
[25] = tested on: Human immunodeficiency virus 1; assay: Concentration required to inhibit by 50% human immunodeficiency virus-1 induced syncytium formation upon coculturing persistently HIV-infected HUT-78 cells with MOLT-4 cells; format: functional, organism-based; conditions: Human immunodeficiency virus 1, MOLT-4
Method in brief: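 MOLT-4 (clone 8) cells at 1 × 10^6 cells/mL, cocultured with an equal number of persistently infected HUT-78/HIV-1 or HUT-78/HIV-2 cells across a range of compound concentrations. Giant cells were counted under the microscope after 24 h of cocultivation. The value is the concentration giving 50% inhibition of syncytium formation.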

E6SM [26] = assay: Concentration required to reduce herpes simplex virus-1TK (VMW1837) inducted cytopathicity by 50% (E6SM cells); format: functional, cell-based; conditions: Homo sapiens; method in brief: as §2
HEL [27] = assay: Concentration required to reduce human cytomegalo virus(Davis) inducted cytopathicity by 50% (HEL cells); format: functional, cell-based; method in brief: as §2
E6SM [28] = assay: Concentration required to reduce herpes simplex virus-2(Lyons) inducted cytopathicity by 50% (E6SM cells); format: functional, cell-based; conditions: Homo sapiens; method in brief: as §2
E6SM [29] = assay: Concentration required to reduce herpes simplex virus-1TK (F) inducted cytopathicity by 50% (E6SM cells); format: functional, cell-based; conditions: Homo sapiens; method in brief: as §2
MT4 [30] = assay: Concentration required to inhibit human immunodeficiency virus-2 induced cytopathicity in MT-4 cells by 50%; format: functional, cell-based; method in brief: as §3
HeLa [31] = assay: Concentration required to cause a microscopically detectable alteration of normal Hela cell morphology; format: functional, cell-based; conditions: Homo sapiens

SMILES	CC50 (CEM-4 [1])	IC50 (CEM-4 [2])	IC50 (HEL [3])	IC50 (Vero [4])	IC50 (Vero [6])	IC50 (HeLa [7])	IC50 (E6SM [8])	IC50 (Vero [9])	IC50 (E6SM [10])	IC50 (E6SM [11])	IC50 (Vero [12])	IC50 (Vaccinia virus)	IC50 [13]	IC50 (Vero [14])	IC50 (Vero [15])	minimum cytotoxic concentration (E6SM [16])	IC50 (HeLa [17])	IC50 (HeLa [18])	IC50 (E6SM [19])	IC50 (MT4 [20])	also measured
CO[C@H]1O[C@H](COCCCSCC(=O)O)[C@@H](OCCCSCC(=O)O)[C@@H](OCCCSCC(=O)O)[C@H]1OCCCSCC(=O)O	> 370 µM	> 370 µM	–	–	–	–	–	–	–	–	–	–	–	–	–	–	–	–	–	–	–
CO[C@H]1O[C@H](COCCCSC(CC(=O)O)C(=O)O)[C@@H](OCCCSC(CC(=O)O)C(=O)O)[C@@H](OCCCSC(CC(=O)O)C(=O)O)[C@H]1OCCCSC(CC(=O)O)C(=O)O (stereo partly drawn)	> 265 µM	69 µM	–	–	–	–	–	–	–	–	–	–	–	–	–	–	–	–	–	–	–
CO[C@H]1O[C@H](COCCCSCCC(=O)O)[C@@H](OCCCSCCC(=O)O)[C@@H](OCCCSCCC(=O)O)[C@H]1OCCCSCCC(=O)O	> 346 µM	> 346 µM	–	–	–	–	–	–	–	–	–	–	–	–	–	–	–	–	–	–	–
O=S(=O)(O)CCSCCCOC[C@H]1O[C@@](COCCCSCCS(=O)(=O)O)(O[C@H]2O[C@H](COCCCSCCS(=O)(=O)O)[C@@H](OCCCSCCS(=O)(=O)O)[C@H](OCCCSCCS(=O)(=O)O)[C@H]2OCCCSCCS(=O)(=O)O)[C@@H](OCCCSCCS(=O)(=O)O)[C@@H]1OCCCSCCS(=O)(=O)O	> 50.6 µM	> 50.6 µM	> 25 µM	> 101 µM	> 101 µM	> 51 µM	> 101 µM	> 101 µM	> 203 µM	> 101 µM	> 101 µM	> 101 µM	> 127 µM	> 25 µM	> 101 µM	> 203 µM	> 51 µM	> 51 µM	> 101 µM	> 127 µM	IC50 (HEL [5]): > 25 µM; IC50 (Vero [21]): > 101 µM; IC50 (Vero [22]): > 25 µM; IC50 (E6SM [23]): > 101 µM; CC50 (MT4 [24]): > 127 µM; IC50 [25]: > 127 µM; IC50 (E6SM [26]): > 101 µM; IC50 (HEL [27]): > 25 µM; IC50 (E6SM [28]): > 101 µM; IC50 (E6SM [29]): > 101 µM; IC50 (MT4 [30]): > 127 µM; IC50 (HeLa [31]): > 101 µM
O=C(O)CCSCCCOC[C@H]1O[C@@](COCCCSCCC(=O)O)(O[C@H]2O[C@H](COCCCSCCC(=O)O)[C@@H](OCCCSCCC(=O)O)[C@H](OCCCSCCC(=O)O)[C@H]2OCCCSCCC(=O)O)[C@@H](OCCCSCCC(=O)O)[C@@H]1OCCCSCCC(=O)O	> 59.3 µM	> 59.3 µM	> 30 µM	> 119 µM	> 59 µM	> 119 µM	> 237 µM	> 59 µM	> 237 µM	> 237 µM	> 59 µM	> 237 µM	> 148 µM	> 12 µM	> 59 µM	> 237 µM	> 119 µM	> 119 µM	> 237 µM	29 µM	IC50 (Vero [21]): > 59 µM; IC50 (Vero [22]): > 12 µM; IC50 (E6SM [23]): > 237 µM; CC50 (MT4 [24]): > 148 µM; IC50 [25]: > 148 µM; IC50 (E6SM [26]): > 237 µM; IC50 (E6SM [28]): > 119 µM; IC50 (E6SM [29]): > 237 µM; IC50 (MT4 [30]): > 148 µM; IC50 (HeLa [31]): > 119 µM
